ARFGAP1 inhibitor = inhibits rat ARF GTPase activating protein 1 | Q62848 | Arfgap1-stimulated ARF1 GTP hydrolysis, GDP FP detection | inhibition, % at 16.5 µM | actives 0.26% (n = 360,000) | AID 651572;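 active = inhibition above a per-plate limit, mean inhibition of low control wells plus 3 SD, cut at about 25% in these data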
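Repeats: one replicate per compound; assay system: rat Arfgap1 catalytic domain, aa 1-136; times: enzyme reaction 120 min at 25 °C after 20 min preincubation; detection: FP of antibody-bound GDP Alexa 633 tracer, ex 620/em 688 nm; benchmarks: high control wells lacking Arfgap1, low control full reaction with DMSO; reagent: human ARF1(Δ1-17)-GTP substrate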
VIM-2 inh = blocks Pseudomonas aeruginosa VIM-2 metallo-beta-lactamase | purified VIM-2, nitrocefin hydrolysis, epi-absorbance fluorescence | inhibition, % at 5.6 µM | actives 0.89% (n = 290,000) | AID 1527;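 active = inhibition above the mean of all tested compounds plus 3 SD, cutoff set per screening run, cut at about 7.5% in these data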;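 note: red hydrolysis product quenches plate fluorescence so inhibitors raise well fluorescence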
IMP-1 inhibitor = blocks Pseudomonas aeruginosa IMP-1 metallo-beta-lactamase. purified IMP-1, nitrocefin hydrolysis, epi-absorbance fluorescence. inhibition, % at 5.6 µM. actives 0.45% (n = 290,000);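 active = inhibition above the mean plus 3 SD of all compounds in the same screening run, cut at about 4.5% in these data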
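Assay system: purified recombinant IMP-1 beta-lactamase. Input: IMP-1 0.2 nM before substrate addition. Buffer or medium: Zinc- and detergent-supplemented HEPES buffer, pH 7.1. Schedule: 25 °C, 15 min preincubation, 25 min reaction. Signal: Epi-absorbance fluorescence, 480 nm excitation, 530 nm emission. Evaluation: percent inhibition from optical density relative to buffer-blank wells.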
Calb FLC = affects C. albicans growth with fluconazole. C. albicans CaCi-2 + fluconazole, Alamar Blue growth, 48 h. growth inhibition, % (concentration not given with the values). actives 0.57% (n = 300,000). AID 1979;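 active = growth inhibition above about 58% in most replicates, limit read from the data, passing the limit was not always enough; inconclusive = exactly half the replicates above a set limit; inactive = most replicates below a set limit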;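 note: all wells also contain fluconazole at 8 µg/ml as a sub-toxic cotreatment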
ASAP1 inh = inhibitors of human ASAP1 ArfGAP activity; AID 624377; Q9ULH1; actives 0.19% (n = 360,000); ASAP1-stimulated ARF1 GTP hydrolysis, GDP FP detection; inhibition, % at 16.5 µM; in the data active = inhibition above about 25%
Target sequence (Q9ULH1 325-724 limits assumed): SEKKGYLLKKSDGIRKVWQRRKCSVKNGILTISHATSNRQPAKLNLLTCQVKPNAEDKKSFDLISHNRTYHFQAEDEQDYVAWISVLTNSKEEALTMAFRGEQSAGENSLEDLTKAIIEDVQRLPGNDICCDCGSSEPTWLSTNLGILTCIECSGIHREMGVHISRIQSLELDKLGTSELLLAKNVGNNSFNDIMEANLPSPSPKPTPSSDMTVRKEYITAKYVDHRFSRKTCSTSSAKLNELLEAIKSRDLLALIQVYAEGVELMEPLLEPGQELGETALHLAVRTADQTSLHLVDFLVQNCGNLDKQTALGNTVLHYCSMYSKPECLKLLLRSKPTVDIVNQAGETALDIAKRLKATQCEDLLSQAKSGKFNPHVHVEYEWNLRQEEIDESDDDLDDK
PHOSPHO1 block = inhibitors of human PHOSPHO1 phosphatase; recombinant PHOSPHO1, absorbance phosphatase assay; actives 1.1% (n = 290,000); AID 1565; inhibition, % at 13.3 µM; Q8TCT1; in the data active = inhibition above about 60%
Target sequence (Q8TCT1 whole entry, looked up): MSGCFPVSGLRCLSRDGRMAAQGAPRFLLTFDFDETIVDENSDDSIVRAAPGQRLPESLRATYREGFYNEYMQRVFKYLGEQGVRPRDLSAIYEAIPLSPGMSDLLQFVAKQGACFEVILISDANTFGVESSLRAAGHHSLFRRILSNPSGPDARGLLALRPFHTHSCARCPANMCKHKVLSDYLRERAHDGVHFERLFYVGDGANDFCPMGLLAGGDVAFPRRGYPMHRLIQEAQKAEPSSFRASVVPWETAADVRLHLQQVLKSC
Hits are given with their value; – = inactive; ? = inconclusive; · = no result shown. A selection: hits, their analogues and other compounds. The true share with any hit is near 2.6%.

SMILES	ARFGAP1 inhibitor	VIM-2 inh	IMP-1 inhibitor	Calb FLC	ASAP1 inh	PHOSPHO1 block
S=c1[nH]nc(CSc2nc3ccccc3s2)n1Cc1ccccc1	–	–	–	–	–	97.5
S=c1[nH]nc(CSCc2ccccc2Cl)n1C1CCCCC1	–	–	–	–	–	–
CCn1c(CC(=O)Nc2cccc(Cl)c2Cl)nnc1SCCOc1ccc(OC)cc1	·	–	–	–	·	71.5
O=C(N/N=C/c1ccc(O)cc1)c1csc2ccccc12	–	–	–	114	–	–
Cc1ccc(C)n1-c1ccccc1N1CCCCC1	–	–	–	–	–	63
C[C@H]1CN(C(=O)OC(C)(C)C)CCN1c1ccc(N2CCS(=O)(=O)CC2)c(C#N)c1	–	·	·	·	–	·
CC(=O)c1ccc(NC(=O)c2ccc([N+](=O)[O-])o2)cc1	–	–	–	–	–	–
Cc1ccc(-n2nnnc2SCC(=O)c2cc(C)n(CC3CCCO3)c2C)cc1 (stereo unspecified)	–	·	·	–	–	74
CS(=O)(=O)N1CCN(c2ccc(NC(=O)c3cccnc3Cl)cc2)CC1	–	–	–	–	–	100.3
O=S(=O)(c1ccc2ccccc2c1)N1CCOCC1	–	–	–	–	–	–
CC(/C=N/n1c(-c2cc(C)[nH]n2)n[nH]c1=S)=C\c1ccccc1	–	–	–	–	–	–
O=C(NCCCc1ccccc1)Nc1cccc(Cl)c1	–	–	–	106.8	–	–
COc1ncnc2c1ncn2CCCN1CCN(C(=O)C2CC2)CC1	–	·	·	·	–	·
CC1(C)CC(N2CCCC2)=CC(=[N+]2CCCCCC2)C1	–	–	–	88	–	–
COc1cc2c(c3c1c(=O)c1cccc(F)c1n3C)C=CC(C)(C)O2	–	·	·	·	–	·
CN1c2ccsc2/C(=N/NC(=O)c2c(F)cccc2F)CS1(=O)=O	–	–	–	–	–	–
CCc1cc2c(nc1CC)CCCN2S(=O)(=O)c1ccc(F)cc1	–	·	·	·	–	·
COc1ccccc1-n1c(C)c2c(OC)cccc(=O)c2c1C	–	9.2	–	–	–	–
CCCCCCS(=O)[C@H]1CS(=O)(=O)C[C@@H]1S(=O)CCCCCC (stereo partly specified)	–	–	–	–	–	96
CN(C)C(=O)COC(=O)c1ccccc1Sc1ccccc1C#N	–	–	–	–	–	68
CN(Cc1ccco1)S(=O)(=O)c1nnc(NC(=O)c2ccccc2Cl)s1	–	9.1	–	–	–	–
CCCNC(=O)C12CCC(C)(c3nc4cc(C)c(C)cc4nc31)C2(C)C (stereo unspecified)	–	–	–	110	–	–
CCc1nc2c(OCCc3cccc(OC)c3)cccn2c1N(C=O)Cc1ccc(OC)cc1	–	·	·	·	–	·
CN(C(=O)c1cccc(NC(=O)Cc2ccc(NC(=O)C3CCCN(C(=O)c4ccccc4)C3)cc2)c1)C1CC1 (stereo unspecified)	–	·	·	·	–	·
O=C(NCCCn1ccnc1)c1cc2c(ccc3ccccc32)o1	–	–	–	–	–	–
SMILES	ARFGAP1 inhibitor	VIM-2 inh	IMP-1 inhibitor	Calb FLC	ASAP1 inh	PHOSPHO1 block
O=C1C(Cl)=C(N2CCCCC2)C(=O)C(Cl)=C1c1cnc(N2CCCCC2)s1	·	–	–	–	·	–
O=c1cc(CN2CCCC2)c2ccccc2o1	–	·	·	·	–	·
COc1ccc(-c2cc(=O)c3c(O)c(OC)c(OC)c(OC)c3o2)cc1	–	·	·	·	–	·
CCCCN(C)c1c(C)nc2ccc(C(=O)NCc3ccc4c(c3)OCO4)cn12	–	·	·	·	–	·
CCOC(=O)N1CCC(NC(=O)c2cc3c(=O)n(C)c4ccccc4c3n2C)CC1	–	–	–	–	–	–
COc1ccc(C(=O)NN/C(C)=C/C(=O)C(F)(F)C(F)(F)C(F)(F)F)cc1	–	–	–	94	–	–
CCOC(=O)CC1=C(C(=O)OCC)C(c2cccnc2)C(C#N)=C(N)O1 (stereo unspecified)	–	–	–	–	–	–
OC(c1cccc(CN2CCCCC2)c1)c1ncc(-c2cccc3ccccc23)[nH]1 (stereo unspecified)	–	·	·	·	–	·
CC(=O)C1=C(C)N(Cc2ccc(F)cc2)C(=S)NC1c1cccc(Cl)c1 (stereo unspecified)	–	·	·	·	–	·
O=C(O)C(Cc1ccccc1)n1cccc1 (stereo unspecified)	–	–	–	–	–	–
COc1cccc(N=Nc2ccc3cccnc3c2O)c1	–	–	–	86	–	–
COc1ccc(Br)c2oc(SC)cc(=O)c12	–	9.2	–	–	–	–
Cc1ccc(OCC(=O)Nc2ccc(CN3CCOCC3)cc2)cc1	–	–	–	–	–	61
COCc1cc(N2CCN(C(=O)OC(C)(C)C)C[C@@H]2C)ccc1N1CCN(Cc2ccccc2)[C@@H](C)C1	–	·	·	·	–	·
O=[N+]([O-])c1ccc(-c2csc3[n+]2CCS3)cc1	–	–	–	–	–	80
O=C(CN(Cc1ccc(F)cc1)C(=O)c1csnn1)NCc1ccccc1	–	–	–	–	–	–
O=[N+]([O-])c1ccc2[nH]nc(-c3ccccc3)c2c1	–	–	–	–	–	–
Cc1onc(-c2ccccc2Cl)c1C(=O)Nc1sc2c(c1C#N)CCC2	–	–	–	77	–	–
CC(=O)Oc1ccc(/C=N\NC(=O)c2cc3c(ccc4ccccc43)o2)cc1	–	–	4.9	–	–	–
COC(=O)c1ccc2c(c1)S(=O)(=O)NC(=NCc1ccco1)S2	–	–	–	–	–	75
COc1ccc(/C=N/n2c(-c3cc(C)[nH]n3)n[nH]c2=S)cc1OC	–	–	–	–	–	92.7
Cn1c(=O)c(C(=O)NCCc2ccccc2)c(O)c2ccccc21	–	–	–	89.3	–	–
O=C(Nc1nnc(-c2ccccn2)o1)c1ccc(Br)cc1	–	–	–	98	–	–
CC(C)[C@H](NC(=O)N1c2ccccc2NC(=O)[C@@H]1C(C)C)C(=O)N[C@H](Cc1ccccc1)C(=O)O	–	–	–	–	–	64.9
COc1ccc(Cl)c(-c2cc(C(=O)NCc3ccco3)[nH]n2)c1	–	·	·	·	–	·
COC(=O)c1cc2c(c3c4cc(C)ccc4n(S(=O)(=O)c4ccc(C)cc4)c13)C(=O)N(C)C2	–	·	·	·	–	·
